The source made the active and inactive calls. The calls are words filed in the database; no cut-off is given here.
Legend:
[1] = biological target: Retinoic acid receptor gamma (Homo sapiens) (UniProt P13631); test: Antagonist activity at GAL4-tagged human RARgamma isoform 1 ligand binding domain (179 to 454 residues) expressed in HEK293T cells at 1 uM after 12 to 14 hrs by dual-glo luciferase reporter gene assay; format: cell-based; conditions: HEK-293T
Procedure, shortened: (§1)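 Run as a selectivity screen against each listed receptor (14 nuclear receptors plus TGR5), in both agonist and antagonist modes. Test concentration was 1 µM, with n = 3.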

[2] = biological target: Oxysterols receptor LXR-beta (Homo sapiens) (UniProt P55055); test: Antagonist activity at GAL4-tagged human LXRbeta ligand binding domain expressed in HEK293T cells at 1 uM after 12 to 14 hrs by dual-glo luciferase reporter gene assay; format: cell-based; conditions: HEK-293T; procedure, shortened: as §1
[3] = biological target: Retinoic acid receptor RXR-alpha (Homo sapiens) (UniProt P19793); test: Antagonist activity at GAL4-tagged human RXRalpha ligand binding domain (225 to 462 residues) expressed in HEK293T cells at 1 uM after 12 to 14 hrs by dual-glo luciferase reporter gene assay; format: cell-based; conditions: HEK-293T; procedure, shortened: as §1
[4] = system: HeLa; test: Selectivity ratio for human FXR expressed in human HeLa cells co-expressing BSEP over GAL4-tagged human RARgamma isoform 1 ligand binding domain (179 to 454 residues) expressed in HEK293T cells; format: cell-based
[5] = biological target: T1, Bile acid receptor (Homo sapiens) (UniProt Q96RI1); test: Modulation of FXR in human HepG2 cells assessed as induction of PPARalpha mRNA expression at 10 nM by qRT-PCR analysis; format: cell-based
T1 sequence (whole entry): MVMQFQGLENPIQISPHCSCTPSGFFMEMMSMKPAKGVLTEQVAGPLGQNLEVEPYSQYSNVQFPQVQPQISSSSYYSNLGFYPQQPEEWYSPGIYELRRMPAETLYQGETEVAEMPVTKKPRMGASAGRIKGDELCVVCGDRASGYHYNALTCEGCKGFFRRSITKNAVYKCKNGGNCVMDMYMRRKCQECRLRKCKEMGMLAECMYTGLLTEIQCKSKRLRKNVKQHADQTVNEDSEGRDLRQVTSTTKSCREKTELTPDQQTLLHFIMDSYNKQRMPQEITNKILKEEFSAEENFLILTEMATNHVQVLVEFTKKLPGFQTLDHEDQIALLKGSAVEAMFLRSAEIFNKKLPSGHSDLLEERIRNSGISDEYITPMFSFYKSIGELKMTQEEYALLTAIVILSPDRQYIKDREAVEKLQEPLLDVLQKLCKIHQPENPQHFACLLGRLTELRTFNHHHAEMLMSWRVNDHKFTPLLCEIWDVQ
Procedure, shortened: (§2)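 HepG2 hepatocarcinoma cells were incubated with the compound at 10 nM. FXR target-gene mRNA was quantified by qRT-PCR (n = 3), with significance at p < 0.05, 0.01 and 0.001.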

[6] = biological target: Retinoic acid receptor RXR-gamma (Homo sapiens) (UniProt P48443); test: Transactivation of GAL4-tagged human RXRgamma ligand binding domain (229 to 463 residues) expressed in HEK293T cells at 1 uM after 12 to 14 hrs by dual-glo luciferase reporter gene assay; format: cell-based; conditions: HEK-293T; procedure, shortened: as §1
[7] = biological target: T1, Bile acid receptor (Homo sapiens); test: Transactivation of human FXR expressed in human HeLa cells co-expressing BSEP at 3 uM after 24 hrs by dual-glo luciferase reporter gene assay relative to GW4064; format: cell-based
Procedure, shortened: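 Full-length FXR reporter gene assay with constitutively expressed hFXR and hRXR, plus renilla luciferase for normalization and toxicity control. Maximum relative activation is expressed against the reference agonist at 3 µM, set as 100%.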

[8] = biological target: Oxysterols receptor LXR-alpha (Homo sapiens) (UniProt Q13133); test: Transactivation of GAL4-tagged human LXRalpha ligand binding domain expressed in HEK293T cells at 1 uM after 12 to 14 hrs by dual-glo luciferase reporter gene assay; format: cell-based; conditions: HEK-293T; procedure, shortened: as §1
[9] = biological target: Peroxisome proliferator-activated receptor gamma (Homo sapiens) (UniProt P37231); test: Antagonist activity at GAL4-tagged human PPARgamma ligand binding domain expressed in HEK293T cells at 1 uM after 12 to 14 hrs by dual-glo luciferase reporter gene assay; format: cell-based; conditions: HEK-293T; procedure, shortened: as §1
[10] = biological target: G-protein coupled bile acid receptor 1 (Homo sapiens) (UniProt Q8TDU6); test: Antagonist activity at TGR5 (unknown origin) expressed in HEK293T cells at 1 uM after 12 to 14 hrs by dual-glo luciferase reporter gene assay; format: cell-based; procedure, shortened: as §1
[11] = biological target: T1, Bile acid receptor (Homo sapiens); test: Modulation of FXR in human HepG2 cells assessed as suppression of SREBP1c mRNA expression at 10 nM by qRT-PCR analysis; format: cell-based; procedure, shortened: as §2
[12] = biological target: Peroxisome proliferator-activated receptor delta (Homo sapiens) (UniProt Q03181); test: Antagonist activity at GAL4-tagged human PPARdelta ligand binding domain expressed in HEK293T cells at 1 uM after 12 to 14 hrs by dual-glo luciferase reporter gene assay; format: cell-based; conditions: HEK-293T; procedure, shortened: as §1
[13] = system: HeLa; test: Selectivity ratio for human FXR expressed in human HeLa cells co-expressing BSEP over TGR5 (unknown origin) expressed in HEK293T cells; format: cell-based
[14] = biological target: Oxysterols receptor LXR-alpha (Homo sapiens) (UniProt Q13133); test: Antagonist activity at GAL4-tagged human LXRalpha ligand binding domain expressed in HEK293T cells at 1 uM after 12 to 14 hrs by dual-glo luciferase reporter gene assay; format: cell-based; conditions: HEK-293T; procedure, shortened: as §1
[15] = system: HeLa; test: Selectivity ratio for human FXR expressed in human HeLa cells co-expressing BSEP over GAL4-tagged human LXRalpha ligand binding domain expressed in HEK293T cells; format: cell-based
[16] = system: HeLa; test: Selectivity ratio for human FXR expressed in human HeLa cells co-expressing BSEP over GAL4-tagged human RARbeta1 ligand binding domain (177 to 455 residues) expressed in HEK293T cells; format: cell-based
[17] = biological target: G-protein coupled bile acid receptor 1 (Homo sapiens) (UniProt Q8TDU6); test: Agonist activity at TGR5 (unknown origin) expressed in HEK293T cells at 1 uM after 12 to 14 hrs by dual-glo luciferase reporter gene assay; format: cell-based; procedure, shortened: as §1
[18] = biological target: T2, Nuclear receptor subfamily 1 group I member 2 (Homo sapiens, UniProt O75469); test: Transactivation of GAL4-tagged human PXR isoform 1 ligand binding domain (138 to 434 residues) expressed in HEK293T cells at 1 uM after 12 to 14 hrs by dual-glo luciferase reporter gene assay; format: cell-based; conditions: hek-293t; procedure, shortened: as §1
[19] = system: HeLa; test: Selectivity ratio for human FXR expressed in human HeLa cells co-expressing BSEP over GAL4-tagged human RXRalpha ligand binding domain (225 to 462 residues) expressed in HEK293T cells; format: cell-based
[20] = system: HeLa; test: Selectivity ratio for human FXR expressed in human HeLa cells co-expressing BSEP over GAL4-tagged human PXR isoform 1 ligand binding domain (138 to 434 residues) expressed in HEK293T cells; format: cell-based
[21] = biological target: Retinoic acid receptor beta (Homo sapiens) (UniProt P10826); test: Antagonist activity at GAL4-tagged human RARbeta1 ligand binding domain (177 to 455 residues) expressed in HEK293T cells at 1 uM after 12 to 14 hrs by dual-glo luciferase reporter gene assay; format: cell-based; conditions: HEK-293T; procedure, shortened: as §1
[22] = biological target: T2, Nuclear receptor subfamily 1 group I member 2; test: Antagonist activity at GAL4-tagged human PXR isoform 1 ligand binding domain (138 to 434 residues) expressed in HEK293T cells at 1 uM after 12 to 14 hrs by dual-glo luciferase reporter gene assay; format: cell-based; conditions: hek-293t; procedure, shortened: as §1
[23] = Metabolic stability in human HepG2 cells assessed as compound remaining after 24 hrs by HPLC analysis; format: ADME, cell-based; conditions: read-out: Stability

T2 sequence (O75469 whole entry, the tested form may be a part, canonical isoform): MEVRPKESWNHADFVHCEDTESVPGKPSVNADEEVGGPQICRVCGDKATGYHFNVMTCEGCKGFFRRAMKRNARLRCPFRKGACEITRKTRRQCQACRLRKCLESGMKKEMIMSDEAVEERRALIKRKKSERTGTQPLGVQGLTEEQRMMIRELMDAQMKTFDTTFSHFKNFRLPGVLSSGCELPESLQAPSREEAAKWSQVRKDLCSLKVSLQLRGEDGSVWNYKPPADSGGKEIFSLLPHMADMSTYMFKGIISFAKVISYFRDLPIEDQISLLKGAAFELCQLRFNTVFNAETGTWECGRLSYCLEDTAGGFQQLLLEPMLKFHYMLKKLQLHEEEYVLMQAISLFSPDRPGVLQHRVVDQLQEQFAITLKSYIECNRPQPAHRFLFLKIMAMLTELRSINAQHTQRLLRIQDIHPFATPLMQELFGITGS
Sequence of Oxysterols receptor LXR-alpha (Homo sapiens) (Q13133 whole entry, the tested form may be a part): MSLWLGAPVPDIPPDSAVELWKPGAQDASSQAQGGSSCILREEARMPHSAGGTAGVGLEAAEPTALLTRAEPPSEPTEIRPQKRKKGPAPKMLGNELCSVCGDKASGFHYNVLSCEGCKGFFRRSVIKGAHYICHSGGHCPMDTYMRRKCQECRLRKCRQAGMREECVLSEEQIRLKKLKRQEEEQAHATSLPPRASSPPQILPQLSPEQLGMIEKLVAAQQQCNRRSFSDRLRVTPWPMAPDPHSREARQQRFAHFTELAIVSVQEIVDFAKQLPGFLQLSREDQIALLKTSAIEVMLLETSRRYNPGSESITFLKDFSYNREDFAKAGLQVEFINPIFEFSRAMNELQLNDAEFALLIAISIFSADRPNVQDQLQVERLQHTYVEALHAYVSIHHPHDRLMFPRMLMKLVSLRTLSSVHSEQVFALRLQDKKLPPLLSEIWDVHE
Sequence of G-protein coupled bile acid receptor 1 (Homo sapiens) (Q8TDU6 whole entry, the tested form may be a part, canonical isoform): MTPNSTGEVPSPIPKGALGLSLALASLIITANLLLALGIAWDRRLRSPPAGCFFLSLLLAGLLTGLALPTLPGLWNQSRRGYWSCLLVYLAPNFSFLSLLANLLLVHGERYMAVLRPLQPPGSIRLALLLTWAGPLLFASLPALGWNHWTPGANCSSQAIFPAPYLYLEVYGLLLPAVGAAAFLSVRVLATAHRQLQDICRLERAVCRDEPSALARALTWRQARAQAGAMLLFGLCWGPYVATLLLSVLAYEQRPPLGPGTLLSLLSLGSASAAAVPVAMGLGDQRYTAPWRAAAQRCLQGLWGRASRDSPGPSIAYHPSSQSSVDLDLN
Sequence of Retinoic acid receptor gamma (Homo sapiens) (P13631 whole entry, the tested form may be a part, canonical isoform): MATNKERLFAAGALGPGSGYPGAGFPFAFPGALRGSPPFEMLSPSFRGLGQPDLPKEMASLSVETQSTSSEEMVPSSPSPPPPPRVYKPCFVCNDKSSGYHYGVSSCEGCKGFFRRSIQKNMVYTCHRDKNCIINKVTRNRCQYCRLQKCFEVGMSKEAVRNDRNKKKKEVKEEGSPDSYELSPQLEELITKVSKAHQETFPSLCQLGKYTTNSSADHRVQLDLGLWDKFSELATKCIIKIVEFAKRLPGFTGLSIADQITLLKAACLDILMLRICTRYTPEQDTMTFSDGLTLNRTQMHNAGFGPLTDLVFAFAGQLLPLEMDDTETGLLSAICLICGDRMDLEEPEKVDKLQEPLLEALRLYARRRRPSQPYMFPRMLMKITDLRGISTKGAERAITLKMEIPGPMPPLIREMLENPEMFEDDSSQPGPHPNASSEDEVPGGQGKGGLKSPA
Sequence of Retinoic acid receptor beta (Homo sapiens) (P10826 whole entry, the tested form may be a part, canonical isoform): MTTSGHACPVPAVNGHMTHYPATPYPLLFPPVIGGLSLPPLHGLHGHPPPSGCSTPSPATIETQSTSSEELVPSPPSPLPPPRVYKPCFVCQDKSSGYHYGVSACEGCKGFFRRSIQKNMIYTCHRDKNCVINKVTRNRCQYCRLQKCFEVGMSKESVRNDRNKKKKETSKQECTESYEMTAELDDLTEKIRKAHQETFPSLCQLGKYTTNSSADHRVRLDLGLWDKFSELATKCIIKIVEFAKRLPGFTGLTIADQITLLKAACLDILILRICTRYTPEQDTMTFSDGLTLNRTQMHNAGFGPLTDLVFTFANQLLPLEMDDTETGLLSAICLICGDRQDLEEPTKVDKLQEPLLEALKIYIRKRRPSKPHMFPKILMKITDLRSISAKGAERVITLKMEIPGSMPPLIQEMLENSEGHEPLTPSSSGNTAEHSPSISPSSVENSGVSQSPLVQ
Sequence of Retinoic acid receptor RXR-alpha (Homo sapiens) (P19793 whole entry, the tested form may be a part, canonical isoform): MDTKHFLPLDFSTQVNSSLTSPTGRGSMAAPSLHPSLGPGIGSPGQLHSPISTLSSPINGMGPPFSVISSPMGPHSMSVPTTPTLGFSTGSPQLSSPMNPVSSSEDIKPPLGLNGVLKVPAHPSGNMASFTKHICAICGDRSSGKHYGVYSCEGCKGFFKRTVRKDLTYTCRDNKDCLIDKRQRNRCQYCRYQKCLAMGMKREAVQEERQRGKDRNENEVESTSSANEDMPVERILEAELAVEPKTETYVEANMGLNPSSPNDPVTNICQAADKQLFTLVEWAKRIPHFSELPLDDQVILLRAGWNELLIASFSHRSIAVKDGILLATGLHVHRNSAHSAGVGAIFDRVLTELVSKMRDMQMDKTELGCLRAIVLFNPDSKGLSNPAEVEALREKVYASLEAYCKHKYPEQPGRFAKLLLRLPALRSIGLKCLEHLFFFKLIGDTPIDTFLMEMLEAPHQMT
Sequence of Peroxisome proliferator-activated receptor gamma (Homo sapiens) (P37231 whole entry, the tested form may be a part): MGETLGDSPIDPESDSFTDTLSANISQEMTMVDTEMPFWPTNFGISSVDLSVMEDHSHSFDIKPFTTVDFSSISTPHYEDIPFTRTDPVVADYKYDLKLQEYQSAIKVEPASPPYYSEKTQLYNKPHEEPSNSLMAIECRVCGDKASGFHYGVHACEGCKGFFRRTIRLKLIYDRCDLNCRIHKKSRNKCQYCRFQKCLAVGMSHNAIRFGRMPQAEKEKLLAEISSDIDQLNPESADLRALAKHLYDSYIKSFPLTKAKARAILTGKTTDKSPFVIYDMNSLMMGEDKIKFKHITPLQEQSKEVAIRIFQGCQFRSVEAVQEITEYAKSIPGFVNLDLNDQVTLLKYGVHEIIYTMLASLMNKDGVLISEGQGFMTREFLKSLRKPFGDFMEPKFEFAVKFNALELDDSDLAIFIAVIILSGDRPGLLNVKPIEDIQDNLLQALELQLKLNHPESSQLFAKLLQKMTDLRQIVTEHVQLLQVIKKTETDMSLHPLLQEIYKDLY
Sequence of Retinoic acid receptor RXR-gamma (Homo sapiens) (P48443 whole entry, the tested form may be a part): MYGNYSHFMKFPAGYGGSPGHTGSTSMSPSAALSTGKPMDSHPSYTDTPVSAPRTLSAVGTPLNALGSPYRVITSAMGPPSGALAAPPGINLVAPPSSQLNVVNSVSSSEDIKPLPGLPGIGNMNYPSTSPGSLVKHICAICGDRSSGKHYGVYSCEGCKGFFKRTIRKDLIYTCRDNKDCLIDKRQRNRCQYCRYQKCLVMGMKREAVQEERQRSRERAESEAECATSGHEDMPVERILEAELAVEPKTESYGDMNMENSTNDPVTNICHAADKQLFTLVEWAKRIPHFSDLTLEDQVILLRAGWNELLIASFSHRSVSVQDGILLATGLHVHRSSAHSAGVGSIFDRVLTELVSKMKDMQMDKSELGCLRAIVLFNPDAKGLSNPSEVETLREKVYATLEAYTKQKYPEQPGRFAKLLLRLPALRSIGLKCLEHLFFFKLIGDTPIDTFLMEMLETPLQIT
Sequence of Oxysterols receptor LXR-beta (Homo sapiens) (P55055 whole entry, the tested form may be a part): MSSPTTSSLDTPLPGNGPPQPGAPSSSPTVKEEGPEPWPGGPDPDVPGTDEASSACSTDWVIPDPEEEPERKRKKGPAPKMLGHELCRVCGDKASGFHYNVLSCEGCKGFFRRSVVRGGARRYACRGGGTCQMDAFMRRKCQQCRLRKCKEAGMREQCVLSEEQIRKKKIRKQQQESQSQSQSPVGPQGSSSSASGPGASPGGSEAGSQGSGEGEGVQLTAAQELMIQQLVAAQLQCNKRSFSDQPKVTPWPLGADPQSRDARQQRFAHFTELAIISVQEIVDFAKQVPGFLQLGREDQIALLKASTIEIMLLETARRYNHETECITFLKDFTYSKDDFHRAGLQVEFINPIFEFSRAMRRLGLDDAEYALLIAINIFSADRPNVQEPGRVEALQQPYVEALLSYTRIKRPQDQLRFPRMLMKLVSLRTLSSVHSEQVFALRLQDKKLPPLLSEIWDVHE
Sequence of Peroxisome proliferator-activated receptor delta (Homo sapiens) (Q03181 whole entry, the tested form may be a part): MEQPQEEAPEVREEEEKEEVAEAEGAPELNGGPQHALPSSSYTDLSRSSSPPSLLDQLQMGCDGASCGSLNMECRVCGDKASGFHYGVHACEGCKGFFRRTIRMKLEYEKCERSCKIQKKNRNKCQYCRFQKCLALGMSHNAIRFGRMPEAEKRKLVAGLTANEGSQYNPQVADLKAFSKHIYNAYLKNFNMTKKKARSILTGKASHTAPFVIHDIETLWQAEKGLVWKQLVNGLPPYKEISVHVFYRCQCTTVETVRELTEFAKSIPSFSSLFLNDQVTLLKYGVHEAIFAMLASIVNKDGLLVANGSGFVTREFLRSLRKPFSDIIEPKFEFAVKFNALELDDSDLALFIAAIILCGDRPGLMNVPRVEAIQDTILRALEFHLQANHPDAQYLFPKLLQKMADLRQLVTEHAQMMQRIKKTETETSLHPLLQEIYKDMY

## COc1ccc(CNc2c(-c3cc(Cl)ccn3)nc3ccc(Cl)cn23)cc1
[1]
  inhibition: inactive
[2]
  inhibition: inactive
[3]
  inhibition: inactive
[4]
  Selectivity ratio: 3000
[5]
  Activity: Active
[6]
  Activity: inactive
[7]
  max activation: 23%
[8]
  Activity: inactive
[9]
  inhibition: inactive
[10]
  inhibition: inactive
[11]
  Activity: Active
[12]
  inhibition: inactive
[13]
  Selectivity ratio: 3000
[14]
  inhibition: inactive
[15]
  Selectivity ratio: 3000
[16]
  Selectivity ratio: 3000
[17]
  Activity: inactive
[18]
  Activity: Not Active
[19]
  Selectivity ratio: 3000
[20]
  Selectivity ratio: 3000
[21]
  inhibition: inactive
[22]
  inhibition (INH): Not Active
[23]
  remaining at 24 h: 12%

From ChEMBL document CHEMBL4038333, “Nonacidic Farnesoid X Receptor Modulators” (J Med Chem, 2017)
